Published values collected from several papers.
Each line is one published result; the experiments were not run side by side.
Protein phosphatase methylesterase 1: Protein phosphatase methylesterase 1 (Homo sapiens, UniProt Q9Y570)
ADRA2A: Alpha-2A adrenergic receptor (ADRA2A, Homo sapiens, UniProt P08913)
CA1: Carbonic anhydrase 1 (CA1, Homo sapiens, UniProt P00915)
SLC22A11: Solute carrier family 22 member 11 (SLC22A11, Homo sapiens, UniProt Q9NSA0)

`CC(=O)c1c(C)c2cnc(Nc3ccc(C4CCN(CCS(C)(=O)=O)CC4)cn3)nc2n(C2CCCC2)c1=O` gave an IC50 of greater than 10 µM (Cytochrome P450 2C19 (CYP2C19, Homo sapiens, UniProt P33261); enzyme activity, inhibitor; human, liver microsomes).
For `CC(C)C[C@H]1C(=O)N2CCC[C@H]2[C@]2(O)O[C@](NC(=O)[C@@H]3C=C4c5cccc6[nH]c(Br)c(c56)C[C@H]4N(C)C3)(C(C)C)C(=O)N12`, the IC50 was 4.85 µM (Synaptic vesicular amine transporter (SLC18A2, Homo sapiens, UniProt Q05940); transporter uptake, inhibitor).
The IC50 of `O=C(CP(=O)(Oc1ccccc1)Oc1ccccc1)N/N=C/c1ccncc1Br` is reported as 7 µM (Protein phosphatase methylesterase 1; enzyme activity, inhibitor; lysate).
With `COc1cc2c(cc1OC)CN(CCc1ccc(NC(=O)c3cccc4c(=O)c5cccc(OC)c5[nH]c34)cc1)CC2` the Ki was 1.37 µM (ADRA2A; cell-free assay).
`O=C(Nc1ccc2c(c1)C=CCP(=O)(O)O2)Nc1ccccc1Br` gave a Ki of greater than 10 µM (CA1; enzyme activity, inhibitor, stopped-flow).
`CCCCC1CNC2CCc3ccc(OC)cc3C12` (racemic) has a Ki of 0.26 µM (ADRA2A; ligand displacement, radioligand).
With `O=C(Nc1ccc2c(c1)C=CCP(=O)(O)O2)c1ccc2ccccc2c1` the Ki was greater than 10 µM (CA1; enzyme activity, inhibitor, stopped-flow).
With `CC[C@H](C)[C@H](NC(=O)[C@H](CCCCNC(=O)CN(CCNC(=O)CN(CCNC(=O)CN(CCNC(=O)CN(CCNC(=O)[C@H](CCCNC(=N)N)NC(C)=O)C(=O)Cn1ccc(N)nc1=O)C(=O)Cn1cnc2c(=O)[nH]c(N)nc21)C(=O)Cn1cnc2c(=O)[nH]c(N)nc21)C(=O)Cn1ccc(N)nc1=O)NC(=O)[C@H](C)NC(=O)[C@H](CCCNC(=N)N)NC(=O)[C@H](CCCCN)NC(=O)[C@H](CCC(N)=O)NC(=O)[C@H](CCC(N)=O)NC(=O)[C@H](CC(N)=O)NC(=O)[C@@H](NC(=O)[C@H](CC(C)C)NC(=O)[C@H](CC(N)=O)NC(=O)[C@@H]1CCCN1C(=O)[C@H](CC(=O)O)NC(=O)[C@H](CC(C)C)NC(=O)[C@H](C)NC(=O)[C@H](CS)NC(=O)[C@H](CCCC(=O)NCCN(CC(=O)NCCN(CC(=O)NCCN(CC(=O)NCCN(CC(N)=O)C(=O)Cn1cnc2c(=O)[nH]c(N)nc21)C(=O)Cn1ccc(N)nc1=O)C(=O)Cn1ccc(N)nc1=O)C(=O)Cn1cnc2c(=O)[nH]c(N)nc21)NC(=O)[C@H](Cc1c[nH]c2ccccc12)NC(=O)[C@H](Cc1ccc(O)cc1)NC(=O)[C@H](CCCNC(=N)N)NC(=O)[C@H](CC(N)=O)NC(=O)[C@H](CCCNC(=N)N)NC(=O)[C@H](CC1CCCCC1)NC(=O)[C@H](CCC(=O)O)NC(=O)[C@H](CCCCN)NC(=O)[C@H](CO)NC(=O)[C@H](Cc1ccccc1)NC(C)=O)[C@@H](C)O)C(=O)N[C@@H](CCCNC(=N)N)C(=O)N[C@@H](CO)C(=O)N[C@H](C(=O)N[C@@H](Cc1ccc(O)cc1)C(=O)N[C@@H](CCC(=O)O)C(=O)N[C@@H](CCC(=O)O)C(N)=O)[C@@H](C)CC` the Kd was 0.00058 µM (Receptor tyrosine-protein kinase erbB-2 (ERBB2, Homo sapiens, UniProt P04626); binding, SPR).
`O=C(Nc1ccc(C(F)(F)F)cc1)Nc1ccc2c(c1)C=CCP(=O)(O)O2` has a Ki of greater than 10 µM (CA1; enzyme activity, inhibitor, stopped-flow).
The IC50 of `C[CH2][Hg][S]c1ccccc1C(=O)[O-].[Na+]` is reported as 5 µM (SLC22A11; transporter uptake, inhibitor).
The IC50 of `O=P(Oc1ccccc1)(Oc1ccccc1)C(NCc1cncc2ccccc12)c1ccc(O)cc1` (stereo not drawn) is reported as 15.5 µM (Protein phosphatase methylesterase 1; enzyme activity, inhibitor; lysate).
`NC(=S)N/N=C1/c2ccccc2[C@@H]2[C@H]1[C@@H](c1ccoc1)[C@H](C(=O)c1ccco1)[C@H]2c1ccoc1` has an IC50 of 0.748 µM (Carbonic anhydrase 2 (CA2, Homo sapiens, UniProt P00918); enzyme activity, inhibitor, absorbance).
With `N#Cc1c(Cl)c(Cl)c(Cl)c(C#N)c1Cl` the IC50 was 7.3 µM (SLC22A11; transporter uptake, inhibitor).
`O=C(Nc1cccc(F)c1)Nc1ccc2c(c1)C=CCP(=O)(O)O2` gave a Ki of greater than 10 µM (CA1; enzyme activity, inhibitor, stopped-flow).
`CCOC(=O)c1ccc(OC(=O)CCCCCN=C(N)N)cc1` has an IC50 of 1.99 µM (Tryptase gamma (Homo sapiens, UniProt Q9NRR2); enzyme activity, inhibitor).
